The results in this text go back to PMC8463269 (Acta Pharmaceutica Sinica. B, 2021).

Where two headings read alike, the source gives them in different places. Where a SMILES comes first, the peptide text is derived from it. Bridges are numbered along the chain shown (N, C = ends). [ ]: non-standard residue; d: D form. S5 = C=CCCC[C@](C)(N)C(=O)O

By kon is commonly meant a measure of how fast the partners come together. High values mean fast association, low ones slow association. For orientation: IC50 means the concentration at which inhibition is half-maximal. As usually defined, the koff is the rate constant with which the complex falls apart.

A short description of data set [1]: Circular dichroism spectroscopy, α-helicity. The class given is physicochemical. Particulars: CD, 0.3 mg/mL in 1×PBS pH 7.4, 25 °C, 190–260 nm, average of three readings. A digest of the protocol:
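Spectra were taken in a 1.0 mm path quartz cell with 1 nm bandwidth, 50 nm/min scan speed and 1 s response time. Peptide was also run in PBS with 50% trifluoroethanol. Spectra were converted to mean residue ellipticity (deg·cm²/dmol) versus wavelength.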
On the technique in general: CD spectra are sensitive to the conformation of chiral molecules.

A further data set concerns the target KRAS^G12C protein (Homo sapiens, UniProt P01116, G12C). The data set can be described thus: Bio-Layer Interferometry. It is filed as binding. Put shortly: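 The biotinylated protein was captured on SSA sensors in an Octet RED 96. Test peptides were run at various concentrations, and KD was calculated from the binding kinetics.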
A general note: BLI is a label-free optical method that tracks binding on a fibre tip over time.

The test system of data set [2] is H358 cells. The data set can be described thus: Cell viability, CCK8 assay. It is filed as cell-based. Particulars: read-out: IC50, H358 cell viability, n = 3. Put shortly: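 H358 cells in RPMI-1640 with 10% FBS were plated overnight, then incubated with diluted series of test peptide for 24 h, or 36, 48 and 72 h. CCK8 reagent was added for 1 h at 37 °C and absorbance read at 450 nm. Mean ± SD of three independent experiments.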
(In general: Tetrazolium assays rely on reduction of a dye to a coloured formazan, in cell work by metabolically active cells.)

The nature of data set [3]: Plasma stability in rat plasma. Particulars: 1300 μg/mL, 0 min, HPLC. It is filed as in vitro ADME, Sprague–Dawley rats. Put shortly: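 Heparinised blood was drawn from the femoral artery of Sprague–Dawley rats and centrifuged at 4 °C, 4000 r/min for 10 min to give plasma. Plasma spiked with test peptide was incubated at 37 °C. Aliquots were precipitated in 3 volumes of methanol–acetonitrile (50:50), vortexed and centrifuged, and the supernatant was analysed by C18 RP-HPLC with a 0.1% TFA water/acetonitrile gradient.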

A short description of another data set: circular dichroism. Particulars: PBS; pH 7.4; 25 °C; 0.3 mg/mL.
The subject of data set [4] is H358 cells. The data set can be described thus: Cell cycle analysis by flow cytometry. The class given is cell-based. Particulars: 24-h treatment, highest concentration of the series, control 16.76%.
Data set [5] concerns H358 cells. Put plainly: Annexin V-FITC apoptosis assay by flow cytometry. It is filed as cell-based. Particulars: 24 h, control 36.42%.
The next data set has as its system cyclin B1. Put plainly: Western blot, cyclin B1 expression in H358 cells. It is filed as cell-based. Particulars: H358 cells, 0, 5, 10, 20 μmol/L, 24 h. Put shortly: (§1)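 H358 cells treated with test peptide for 24 h were lysed on ice for 1 h in buffer with phosphatase inhibitor cocktail and PMSF. Proteins were separated by SDS-PAGE and transferred to PVDF. Membranes were incubated with primary antibody at 4 °C overnight, then HRP goat anti-rabbit IgG for 100 min, and imaged by chemiluminescence. GAPDH was probed alongside.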

Data set [6] concerns cyclin-dependent kinase 1 (CDK1). Put plainly: Western blot, CDK1 expression in H358 cells. The class given is cell-based. Particulars: H358 cells, 0, 5, 10, 20 μmol/L, 24 h. A digest of the protocol:
as §1

The subject of another data set is BAX. Put plainly: Western blot, BAX expression in H358 cells. It is filed as cell-based. Particulars: H358 cells, 0, 5, 10, 20 μmol/L, 24 h. A digest of the protocol:
as §1

The test system of the next data set is BCL-2. The data set can be described thus: Western blot, BCL-2 expression in H358 cells. The class given is cell-based. Particulars: H358 cells, 0, 5, 10, 20 μmol/L, 24 h. A digest of the protocol:
as §1

A further data set has as its system caspase 3. Put plainly: Western blot, caspase 3 expression in H358 cells. The class given is cell-based. Particulars: H358 cells, 0, 5, 10, 20 μmol/L, 24 h. A digest of the protocol: as §1
In the next data set the test system is trypsin. The data set can be described thus: Enzymatic degradation by trypsin. It is filed as in vitro ADME. Particulars: 150 μg/mL peptide, 3 μg/mL trypsin, NH4HCO3 buffer, 37 °C, HPLC, n = 3. Put shortly: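 Test peptide was digested with trypsin or chymotrypsin (peptide:enzyme weight ratio 50:1) in NH4HCO3 buffer at 37 °C. Samples were taken at 0, 30 min and 1, 2, 6, 12 and 24 h and quenched with 1% (v/v) formic acid. Analysis was by C18 RP-HPLC with a 0.1% TFA water/acetonitrile gradient (20→90% B over 30 min, 1 mL/min).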

For data set [7], the target named is hexahistidine-tagged recombinant human KRAS^G12C (human) (UniProt P01116). Put plainly: BLI.

Take `CC[C@H](C)[C@H](NC(=O)CNC(=O)[C@H](Cc1ccccc1)NC(=O)[C@H](Cc1ccccc1)NC(=O)[C@H](CCCNC(=N)N)NC(=O)[C@H](CCCNC(=N)N)NC(C)=O)C(=O)N[C@@]1(C)CCCC=CCCC[C@@](C)(C(=O)N[C@@H](CC(C)C)C(=O)N[C@@H](CCCCN)C(=O)N[C@H](C(=O)N[C@@H](CCC(=O)O)C(=O)N[C@@H](CCC(=O)O)C(=O)NCC(=O)N[C@@H](CC(N)=O)C(N)=O)[C@@H](C)O)NC(=O)[C@H](CC(N)=O)NC(=O)[C@H]([C@@H](C)O)NC(=O)[C@H](CC(C)C)NC1=O` [Peptide 1, reference compound]: the “α-helicity in PBS” value in [1] was determined as 16.20%. On KRAS^G12C protein, this molecule came in with a Kd of 58.3 µM and a kon of 14800 M⁻¹ s⁻¹. For the same molecule, in the data set on H358 cells [2] (CCK8, 24-h incubation), the IC50 stood at 21.2 µM. Moreover, the “plasma stability, characteristic peak in the chromatogram” value in data set [3] was “No characteristic peaks were observed”.
At KRAS^G12C protein, `CC[C@H](C)[C@H](NC(=O)CNC(=O)[C@H](Cc1ccccc1)NC(=O)[C@H](Cc1ccccc1)NC(C)=O)C(=O)N[C@@]1(C)CCCC=CCCC[C@@](C)(C(=O)N[C@@H](CC(C)C)C(=O)N[C@@H](CCCCN)C(=O)N[C@H](C(=O)N[C@@H](CCC(=O)O)C(N)=O)[C@@H](C)O)NC(=O)[C@H](CC(N)=O)NC(=O)[C@H]([C@@H](C)O)NC(=O)[C@H](CC(C)C)NC1=O` [Peptide 2] (Ac-FFGI[S5]LTN[S5]LKTE-NH2; staple 5-9) had a Kd of 21.7 µM and a kon of 43600 M⁻¹ s⁻¹.
On to `CC[C@H](C)[C@H](NC(=O)CNC(=O)[C@H](Cc1ccccc1)NC(C)=O)C(=O)N[C@@]1(C)CCCC=CCCC[C@@](C)(C(=O)N[C@@H](CC(C)C)C(=O)N[C@@H](CCCCN)C(=O)N[C@H](C(N)=O)[C@@H](C)O)NC(=O)[C@H](CC(N)=O)NC(=O)[C@H]([C@@H](C)O)NC(=O)[C@H](CC(C)C)NC1=O` [Peptide 3] (Ac-FGI[S5]LTN[S5]LKT-NH2; staple 4-8), for which the helicity in the data set “circular dichroism” is 18.9%. Besides, the “α-helicity in PBS” value in data set [1] is 18.93%. The molecule also showed a kon at KRAS^G12C protein of 4600 M⁻¹ s⁻¹. The IC50 came to 15.7 µM with H358 cells [2] (CCK8, 24-h incubation); 7.55 µM in the data set with H358 cells [2] (CCK8, 36-h incubation); 5.75 µM in the data set on H358 cells [2] (CCK8, 48-h incubation); 6.68 µM in the data set with H358 cells [2] (CCK8, 72-h incubation). Further, in the data set on H358 cells [4], the “percentage of cells in the G2/M” value is on record as 49.79%. Moreover, the “proportion of apoptotic cells (Q2 + Q3)” value with H358 cells [5] (2.5 μmol/L) worked out at 56.63%; in the data set on H358 cells [5] (10 μmol/L) it was 61.40%; in the data set on H358 cells [5] (20 μmol/L) it was 70.70%. In addition, the “cyclin B1 expression” value in the data set with cyclin B1 is listed as “significantly downregulated”. For the same molecule, in data set [6], the CDK1 expression entry is listed as “significantly downregulated”. In the data set on BAX, the “pro-apoptotic BAX protein expression” value is “insignificant effect”. Further, in the data set on BCL-2, the “anti-apoptotic BCL-2 protein expression” value is on record as “obviously inhibited”. Also, in the data set on caspase 3, the “caspase 3 expression” value is listed as “increased”. Moreover, the “percentage of trypsin hydrolysate (g) of the peptide” value is reported as 78% in the data set with trypsin (12 h) and 34% in the data set on trypsin (24 h).
For `CC[C@H](C)[C@H](NC(=O)CNC(C)=O)C(=O)N[C@@]1(C)CCCC=CCCC[C@@](C)(C(=O)N[C@@H](CC(C)C)C(=O)N[C@@H](CCCCN)C(N)=O)NC(=O)[C@H](CC(N)=O)NC(=O)[C@H]([C@@H](C)O)NC(=O)[C@H](CC(C)C)NC1=O` [Peptide 4] (Ac-GI[S5]LTN[S5]LK-NH2; staple 3-7), at KRAS^G12C protein, the Kd turned out to be 25 µM and the kon turned out to be 97.6 M⁻¹ s⁻¹.
As to `CC[C@H](C)[C@H](NC(C)=O)C(=O)N[C@@]1(C)CCCC=CCCC[C@@](C)(C(=O)N[C@@H](CC(C)C)C(N)=O)NC(=O)[C@H](CC(N)=O)NC(=O)[C@H]([C@@H](C)O)NC(=O)[C@H](CC(C)C)NC1=O` [Peptide 5] (Ac-I[S5]LTN[S5]L-NH2; staple 2-6), the kon on KRAS^G12C protein was determined as 3.12 M⁻¹ s⁻¹. The Kd at KRAS^G12C protein (BLI, dissociation rate constant) was determined as 1.06 s⁻¹.
In turn, `CC(=O)N[C@@]1(C)CCCC=CCCC[C@@](C)(C(N)=O)NC(=O)[C@H](CC(N)=O)NC(=O)[C@H]([C@@H](C)O)NC(=O)[C@H](CC(C)C)NC1=O` [Peptide 6] (Ac-[S5]LTN[S5]-NH2; staple 1-5) returned a kon on KRAS^G12C protein of 3.22 M⁻¹ s⁻¹.
For `CC[C@H](C)[C@H](NC(C)=O)C(=O)N[C@@]1(C)CCCC=CCCC[C@@](C)(C(=O)N[C@@H](CC(C)C)C(=O)N[C@@H](CCCCN)C(=O)N[C@H](C(N)=O)[C@@H](C)O)NC(=O)[C@H](CC(N)=O)NC(=O)[C@H]([C@@H](C)O)NC(=O)[C@H](CC(C)C)NC1=O` [Peptide 7] (Ac-I[S5]LTN[S5]LKT-NH2; staple 2-6), the “α-helicity in PBS” value in data set [1] stood at 17.90%. In addition, at KRAS^G12C protein, the Kd turned out to be 87.2 µM and the kon turned out to be 64.7 M⁻¹ s⁻¹.
Consider `CC(=O)N[C@@]1(C)CCCC=CCCC[C@@](C)(C(=O)N[C@@H](CC(C)C)C(=O)N[C@@H](CCCCN)C(=O)N[C@H](C(N)=O)[C@@H](C)O)NC(=O)[C@H](CC(N)=O)NC(=O)[C@H]([C@@H](C)O)NC(=O)[C@H](CC(C)C)NC1=O` [Peptide 8] (Ac-[S5]LTN[S5]LKT-NH2; staple 1-5), for which, at KRAS^G12C protein, the Kd stood at 29.1 µM and the kon amounted to 1750 M⁻¹ s⁻¹.
The like results for `CC[C@H](C)[C@H](NC(=O)CNC(=O)[C@H](Cc1ccccc1)NC(C)=O)C(=O)N[C@@]1(C)CCCC=CCCC[C@@](C)(C(=O)N[C@@H](CC(C)C)C(N)=O)NC(=O)[C@H](CC(N)=O)NC(=O)[C@H]([C@@H](C)O)NC(=O)[C@H](CC(C)C)NC1=O` [Peptide 9] (Ac-FGI[S5]LTN[S5]L-NH2; staple 4-8) were, in that order, 64.9 µM and 1630 M⁻¹ s⁻¹.
For the molecule `CC[C@H](C)[C@H](NC(=O)CNC(=O)[C@H](Cc1ccccc1)NC(C)=O)C(=O)N[C@@]1(C)CCCC=CCCC[C@@](C)(C(N)=O)NC(=O)[C@H](CC(N)=O)NC(=O)[C@H]([C@@H](C)O)NC(=O)[C@H](CC(C)C)NC1=O` [Peptide 10] (Ac-FGI[S5]LTN[S5]-NH2; staple 4-8), at KRAS^G12C protein, the Kd is 131 µM and the on-rate (kon) turned out to be 294 M⁻¹ s⁻¹.
In the case of SAH-SOS1A (peptide 1), in data set [7], the koff amounted to 0.862 s⁻¹.
